Results taken from ChEMBL document CHEMBL5523695, “Discovery of small molecule benzothiazole and indole derivatives tackling tau 2N4R and α-synuclein fibrils” (Bioorg Med Chem, 2024).
Activity calls are given as the source filed them. The rule behind the calls is not given here.

Assays:
[1] = molecular target: T1, Microtubule-associated protein tau (Homo sapiens, UniProt P10636); assay: Inhibition of arachidonic acid-induced full-length four-repeat tau 2N4R (unknown origin) aggregation measured upto 19 hrs by TEM analysis
T1 sequence (P10636 whole entry): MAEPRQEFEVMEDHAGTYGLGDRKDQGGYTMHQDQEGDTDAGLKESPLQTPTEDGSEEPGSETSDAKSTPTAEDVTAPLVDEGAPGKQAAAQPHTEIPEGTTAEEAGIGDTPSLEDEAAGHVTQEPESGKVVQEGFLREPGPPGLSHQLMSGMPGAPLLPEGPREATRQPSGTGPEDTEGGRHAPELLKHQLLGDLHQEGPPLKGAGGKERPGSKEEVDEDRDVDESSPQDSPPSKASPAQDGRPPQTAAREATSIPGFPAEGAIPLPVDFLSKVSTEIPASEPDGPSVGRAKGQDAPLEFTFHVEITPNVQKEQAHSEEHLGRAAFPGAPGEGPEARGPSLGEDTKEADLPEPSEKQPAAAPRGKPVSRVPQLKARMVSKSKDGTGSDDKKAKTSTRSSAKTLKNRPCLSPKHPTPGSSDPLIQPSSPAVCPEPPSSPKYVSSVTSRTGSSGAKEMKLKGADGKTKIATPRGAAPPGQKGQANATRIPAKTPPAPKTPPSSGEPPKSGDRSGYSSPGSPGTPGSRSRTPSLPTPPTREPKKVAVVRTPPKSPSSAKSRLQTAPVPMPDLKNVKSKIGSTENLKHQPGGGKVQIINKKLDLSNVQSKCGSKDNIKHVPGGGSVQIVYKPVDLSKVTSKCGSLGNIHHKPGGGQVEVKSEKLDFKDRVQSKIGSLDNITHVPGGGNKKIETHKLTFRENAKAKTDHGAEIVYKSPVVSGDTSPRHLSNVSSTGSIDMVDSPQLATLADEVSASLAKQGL

[2] = molecular target: Alpha-synuclein (Homo sapiens) (UniProt P37840); assay: Inhibition of alpha-syn (unknown origin) aggregation assessed as reduction in fluorescence by Thioflavin-T based fluorescence analysis relative to control; details: concentration not given here
In short: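 Recombinant α-syn monomer (2 μM final, diluted from a 280 μM stock in 20 mM Tris-HCl pH 7.4) in 10 mM PBS pH 7.4 with 0.5 mM SDS and 300 mM NaCl, one glass bead per well. Compound 100 μM final, ThT 20 μM, 0.25% DMSO. Ex/em 440/485 nm, read every 20 min at 37 °C with shaking, 40–70 h. Triplicates. Plateau fluorescence as % of control, background-corrected.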

[3] = molecular target: T1, Microtubule-associated protein tau; assay: Inhibition of unfolded tau 2N4R (unknown origin) aggregation expressed in Escherichia coli Rosetta BL21 cells assessed as reduction in formation of large dense accumulation of tau fibrils at 100 uM measured after 72 hrs by TEM analysis
In short: (§1)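 Recombinant tau 2N4R (6 μM) incubated with compound at 100 μM, or 0.25 % DMSO, in 10 mM PBS pH 7.4 for 72 h at 37 °C. Placed on Formvar-carbon copper grids for 1 min, rinsed, and negatively stained with 1 % uranyl acetate. TEM at 40k magnification, 100 kV.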

[4] = molecular target: Alpha-synuclein (Homo sapiens) (UniProt P37840); assay: Inhibition of recombinant alpha-Synuclein (unknown origin) aggregation assessed as reduction in protein fibril formation at 100 uM measured after 68 hrs by TEM analysis
In short: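 α-Syn (2 μM) samples taken from the ThT kinetic runs after about 68 h at 37 °C, compound at 100 μM, vehicle 0.25 % DMSO. Applied to Formvar-carbon copper grids for 1 min, washed, and stained with 1 % uranyl acetate for 1 min. Imaged by TEM at 40k magnification, 100 kV.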

[5] = (§2) Cytotoxicity against human M17D cells expressing doxycyclin-inducible alpha-syn-S3K::YFP inclusion-prone fusion protein assessed as reduction in cell confluency at 5 to 40 uM treated with compound starting from 24 hrs post plating followed by doxycyclin addition at 48 hrs and measured 96 hrs post plating by Incucyte-based analysis; assay type: toxicity; details: 72 h, dose 5-40 µM
In short: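 Dox-inducible M17D-TR/αS-3K::YFP neuroblastoma cells seeded at 30,000 per well. Compound added 24 h after plating at 1.25–40 μM, with 0.1 % DMSO as vehicle. Dox at 1 μg/mL final was added at 48 h. At 96 h, Incucyte imaging gave confluence fold change vs vehicle. N = 2 independent experiments, 6–12 wells total. Mean ± SD, one-way ANOVA with Dunnett's test.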

[6] = molecular target: T1, Microtubule-associated protein tau; assay: Inhibition of unfolded tau 2N4R (unknown origin) aggregation expressed in Escherichia coli Rosetta BL21 cells assessed as reduction in short and fine needle like fibrils at 100 uM measured after 72 hrs by TEM analysis; in short: as §1
[7] = molecular target: Alpha-synuclein (Homo sapiens) (UniProt P37840); assay: as §2, with “Inhibition of alpha-syn inclusion formation in” for “Cytotoxicity against”, “inclusions” for “cell confluency at 5 to 40 uM”; assay type: cell-based; details: time 72.0 hrs
In short: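 M17D-TR/αS-3K::YFP cells seeded at 30,000 per well and dosed 24 h post-plating at 1.25–40 μM (vehicle 0.1 % DMSO). Transgene induced at 48 h with dox at 1 μg/mL final. At 96 h, Incucyte analysis of punctate YFP inclusions, expressed as fold change vs DMSO. Two independent experiments, 6–12 wells total, mean ± SD, Dunnett's post-hoc test.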

[8] = molecular target: T1, Microtubule-associated protein tau; assay: Inhibition of unfolded tau 2N4R (unknown origin) aggregation expressed in Escherichia coli Rosetta BL21 cells assessed as reduction in protein fibril formation at 100 uM measured after 72 hrs by TEM analysis; in short: as §1
[9] = molecular target: T1, Microtubule-associated protein tau; assay: Inhibition of human tau 0N4R aggregation expressed in Escherichia coli Rosetta BL21 cells assessed as reduction in oligomer formation at 50 to 200 uM incubated for 10 mins in presence of 53W light exposure for 60 sec by PICUP assay; details: dose 50-200 µM
In short: (§3)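 Tau 2N4R or 0N4R, expressed in-house from a pET30a construct in E. coli Rosetta BL21 and purified by heat step plus SP cation exchange, used at 10 μM in 10 mM phosphate buffer. Compound at 50, 100 and 200 μM. Ru(bpy)3 at 300 μM and APS at 6 mM, 60 s light exposure. Samples boiled at 95 °C for 10 min in reducing Laemmli buffer, then 16 % SDS-PAGE with Coomassie.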

[10] = molecular target: Alpha-synuclein (Homo sapiens) (UniProt P37840); assay: Inhibition of recombinant alpha-Synuclein (unknown origin) aggregation assessed as reduction in fluorescence intensity by measuring residual activity at 100 uM measured every 20 mins for 40 to 70 hrs by Thioflavin T based fluorescence analysis relative to control; details: time 40-70 hrs
In short: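 Recombinant α-syn (2 μM final) in 10 mM PBS pH 7.4 with 0.5 mM SDS and 300 mM NaCl. Compound at 100 μM final, ThT 20 μM, one borosilicate bead per well. Read at 37 °C every 20 min after 10 s shaking, ex 440/em 485 nm, for 40–70 h. Background was ThT plus 0.25 % DMSO without protein. Plateau fluorescence expressed as % of control, triplicates, mean ± SEM.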

[11] = molecular target: T1, Microtubule-associated protein tau; assay: Inhibition of tau 2N4R (unknown origin) aggregation expressed in Escherichia coli Rosetta BL21 cells assessed as reduction in oligomer formation at 50 to 200 uM incubated for 10 mins in presence of 53W light exposure for 60 sec by PICUP assay; details: dose 50-200 µM; in short: as §3
[12] = molecular target: T1, Microtubule-associated protein tau; assay: Inhibition of unfolded tau 2N4R (unknown origin) aggregation expressed in Escherichia coli Rosetta BL21 cells assessed as appearance of rounded structures at 100 uM measured after 72 hrs by TEM analysis; in short: as §1

SMILES: CCC(/C=C1\Sc2ccc(OC)cc2N1CCO)=C\c1sc2ccc(OC)cc2[n+]1CCO
- IC50 [1]: 300 nM

SMILES: O=C(O[C@@H]1Cc2c(O)cc(O)cc2O[C@@H]1c1cc(O)c(O)c(O)c1)c1cc(O)c(O)c(O)c1
- inhibition [2]: 90%

SMILES: O=C(Nc1ccc([N+](=O)[O-])cc1)Nc1ccc2cc[nH]c2c1
- inhibition [3]: Active
- inhibition [4]: Active
- Activity [5]: Toxic
- inhibition [6]: Active
- inhibition [7]: Dose-Dependent Effect
- inhibition [8]: Active
- inhibition [9]: inactive
- Activity [10]: 3.6%
- inhibition [11]: inactive
- inhibition [12]: Active
